In ChEMBL document CHEMBL3867450, “Synthesis of Natural Acylphloroglucinol-Based Antifungal Compounds against Cryptococcus Species” (J Nat Prod, 2016):
In brackets after ≈: the same amount, converted by molar mass. Activity calls are given as the source filed them. The rule behind the calls is not given here.

Tests used:
[1] = Selectivity index, ratio of IC50 for pig LLC-PK1 cells to MIC for Cryptococcus neoformans ATCC 90113; assay type: toxicity, cell-based; conditions: read-out: Selectivity Index
Summary of the method: (§1)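 Selectivity index is the mammalian-cell IC50 (neutral red assay, Vero or LLC-PK1) divided by the MIC against C. neoformans ATCC 90113 (modified CLSI method).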

[2] = Cytotoxicity against pig LLC-PK1 cells assessed as reduction in viable cells measured after 48 hrs by neutral red dye-based method; assay type: toxicity, cell-based; conditions: pig (Sus scrofa)
Summary of the method: (§2)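 Vero (African green monkey kidney […]) and LLC-PK1 (pig kidney epithelial) cells were scored for viability by neutral red uptake. The top test concentration was 50 μg/mL. IC50 is the concentration causing 50% growth inhibition of the mammalian cells.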

[3] = Selectivity index, ratio of IC50 for African green monkey Vero cells to MIC for Cryptococcus neoformans ATCC 90113; assay type: toxicity, cell-based; conditions: read-out: Selectivity Index; summary of the method: as §1
[4] = Antifungal activity against Cryptococcus neoformans ATCC 90113 assessed as growth inhibition measured after 72 hrs by CLSI method; assay type: functional
Summary of the method: (§3)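 Susceptibility testing by a modified CLSI (formerly NCCLS) method against C. neoformans ATCC 90113, C. neoformans H99 (from Duke University) or C. gattii ATCC 32609. The top test concentration was 20 μg/mL. MIC is the lowest concentration allowing no detectable growth. IC50 is the concentration giving 50% growth inhibition.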

Cryptococcus neoformans [5] = test: Antifungal activity against Cryptococcus neoformans H99 assessed as growth inhibition measured after 72 hrs by CLSI method; assay type: functional; conditions: var grubii H99 ; summary of the method: as §3
[6] = test system: Cryptococcus bacillisporus; test: Antifungal activity against Cryptococcus gattii ATCC 32609 assessed as growth inhibition measured after 72 hrs by CLSI method; assay type: functional; conditions: ATCC 32609, 72 h; summary of the method: as §3
[7] = Cytotoxicity against African green monkey Vero cells assessed as reduction in viable cells measured after 48 hrs by neutral red dye-based method; assay type: toxicity, cell-based; conditions: African green monkey (Chlorocebus sabaeus); summary of the method: as §2
[8] = Antifungal activity against Cryptococcus neoformans ATCC 90113 assessed as growth inhibition at 20 ug/ml measured after 72 hrs by CLSI method; assay type: functional
Summary of the method: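 Primary screen against C. neoformans ATCC 90113 by a modified CLSI method at 20 μg/mL. Growth inhibition above 50% at this concentration was scored as active and taken to further testing.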

Cryptococcus neoformans [9] = test: Antifungal activity against Cryptococcus neoformans ATCC 90113 assessed as growth inhibition at 20 ug/ml measured after 72 hrs by CLSI method; conditions: read-out: GI
[10] = test system: Cryptococcus bacillisporus; test: Antifungal activity against Cryptococcus gattii ATCC 32609 assessed as growth inhibition at 20 ug/ml measured after 72 hrs by CLSI method; assay type: functional; conditions: ATCC 32609, 72 h, read-out: GI
Staphylococcus aureus = test: Antibacterial activity against Staphylococcus aureus ATCC 29213 by CLSI method; assay type: functional

Structure (SMILES)	selectivity ratio [1]	IC50 at 48 h [2]	selectivity ratio [3]	MIC [4]	MIC (Cryptococcus neoformans [5])	MIC [6]	IC50 at 48 h [7]	growth inhibition (GI) [8]	inhibition of growth at 20 µg/mL (Cryptococcus neoformans [9])	inhibition of growth at 20 µg/mL [10]	MIC (Staphylococcus aureus)	Activity (Staphylococcus aureus)
CC(C)C(=O)c1c(O)cc(O)c(Cc2c(F)cccc2Cl)c1O	15.5	26.3 µg/mL (≈ 77.6 µM)	16.5	1.7 µg/mL (≈ 5.02 µM)	6.7 µg/mL (≈ 19.8 µM)	4.2 µg/mL (≈ 12.4 µM)	28 µg/mL (≈ 82.7 µM)	> 50%				
CCOC(=O)Cc1c(O)cc(O)c(C(=O)C(C)C)c1O								< 50%	< 50%	< 50%		
CC(C)C(=O)c1c(O)cc(OCc2c(F)cccc2Cl)cc1O								< 50%				
COc1cccc2c1C(=O)c1c(O)c3c(c(O)c1C2=O)C[C@@](O)(C(=O)CO)C[C@@H]3O[C@H]1C[C@H](N)[C@H](O)[C@H](C)O1 [DOXORUBICIN]		1.3 µg/mL (≈ 2.39 µM)					> 10 µg/mL					
CC(C)C(=O)c1c(O)cc(O)c(C(=O)C(C)C)c1O	7	17.5 µg/mL (≈ 65.7 µM)	4.6	2.5 µg/mL (≈ 9.39 µM)	3.3 µg/mL (≈ 12.4 µM)	2.1 µg/mL (≈ 7.89 µM)	11.5 µg/mL (≈ 43.2 µM)	> 50%			1.3 µg/mL (≈ 4.88 µM)	
CC(C)C(=O)c1c(O)cc(O)c(Cc2c(Cl)cccc2Cl)c1O	29.5	29.5 µg/mL (≈ 83 µM)	27.5	1 µg/mL (≈ 2.82 µM)	4.2 µg/mL (≈ 11.8 µM)	2.1 µg/mL (≈ 5.91 µM)	27.5 µg/mL (≈ 77.4 µM)	> 50%				
CC(C)C(=O)c1c(O)cc(OCc2ccc(C(C)C)cc2)cc1O								< 50%				
C[C@@H]1[C@H](O)[C@@H](C)/C=C/C=C/C=C/C=C/C=C/C=C/C=C/[C@H](O[C@@H]2O[C@H](C)[C@@H](O)[C@H](N)[C@@H]2O)C[C@@H]2O[C@](O)(C[C@@H](O)C[C@@H](O)[C@H](O)CC[C@@H](O)C[C@@H](O)CC(=O)O[C@H]1C)C[C@H](O)[C@H]2C(=O)O [AMPHOTERICIN B]				0.4 µg/mL (≈ 0.433 µM)	0.3 µg/mL (≈ 0.325 µM)	0.3 µg/mL (≈ 0.325 µM)						
OC(Cn1cncn1)(Cn1cncn1)c1ccc(F)cc1F [FLUCONAZOLE]				6.3 µg/mL (≈ 20.6 µM)	12.5 µg/mL (≈ 40.8 µM)	25 µg/mL (≈ 81.6 µM)						
COc1cc(C(=O)c2c(O)cc(O)c(C(=O)C(C)C)c2O)cc(OC)c1OC								< 50%	< 50%	< 50%		
CCCC(=O)c1c(O)cc(O)cc1O								< 50%				
CCCC(=O)c1c(O)cc(O)c(CC=C(C)C)c1O	8.5	28 µg/mL (≈ 106 µM)	4.9	3.3 µg/mL (≈ 12.5 µM)	8.3 µg/mL (≈ 31.4 µM)	5 µg/mL (≈ 18.9 µM)	16.3 µg/mL (≈ 61.7 µM)	> 50%				
CC(C)C(=O)c1c(O)cc(O)c(C(=O)c2ccc(F)cc2)c1O	3.3	27.5 µg/mL (≈ 86.4 µM)	1.6	8.3 µg/mL (≈ 26.1 µM)	11.7 µg/mL (≈ 36.8 µM)	6.7 µg/mL (≈ 21 µM)	13.5 µg/mL (≈ 42.4 µM)	> 50%				
CC(C)C(=O)c1c(O)cc(O)c(Cc2ccc(C(C)C)cc2)c1O	> 33.3	> 50 µg/mL	> 33.3	1.5 µg/mL (≈ 4.57 µM)	2.1 µg/mL (≈ 6.39 µM)	2.1 µg/mL (≈ 6.39 µM)	> 50 µg/mL	> 50%			10 µg/mL (≈ 30.4 µM)	
CC(C)C(=O)c1c(O)cc(O)c(Cc2ccccc2)c1O	4.3	28.5 µg/mL (≈ 99.5 µM)	4.2	6.7 µg/mL (≈ 23.4 µM)	16.7 µg/mL (≈ 58.3 µM)	10 µg/mL (≈ 34.9 µM)	28 µg/mL (≈ 97.8 µM)	> 50%				
CC(C)C(=O)c1c(O)cc(O)cc1OCc1c(Cl)cccc1Cl	4.2	34.5 µg/mL (≈ 97.1 µM)	3.9	8.3 µg/mL (≈ 23.4 µM)	5 µg/mL (≈ 14.1 µM)	5 µg/mL (≈ 14.1 µM)	32.5 µg/mL (≈ 91.5 µM)	> 50%				
CC(C)=CCc1c(O)cc(O)c(C(=O)C(C)C)c1O	6.2	31 µg/mL (≈ 117 µM)	3.6	5 µg/mL (≈ 18.9 µM)	8.3 µg/mL (≈ 31.4 µM)	5 µg/mL (≈ 18.9 µM)	18 µg/mL (≈ 68.1 µM)	> 50%				
CC(C)C(=O)c1c(O)cc(O)cc1OCC(=O)NC(C)(C)C								< 50%				

Structure (SMILES)	selectivity ratio [1]	IC50 at 48 h [2]	selectivity ratio [3]	MIC [4]	MIC (Cryptococcus neoformans [5])	MIC [6]	IC50 at 48 h [7]	growth inhibition (GI) [8]	inhibition of growth at 20 µg/mL (Cryptococcus neoformans [9])	inhibition of growth at 20 µg/mL [10]	MIC (Staphylococcus aureus)	Activity (Staphylococcus aureus)
CC(C)C(=O)c1c(O)cc(O)c(CC#N)c1O								< 50%	< 50%	< 50%		
CC(C)C(=O)c1c(O)cc(O)c(Cc2ccc([N+](=O)[O-])cc2)c1O	4.2	28 µg/mL (≈ 84.5 µM)	2.7	6.7 µg/mL (≈ 20.2 µM)	10 µg/mL (≈ 30.2 µM)	5 µg/mL (≈ 15.1 µM)	18 µg/mL (≈ 54.3 µM)	> 50%				
CC(C)=CCC/C(C)=C/CC/C(C)=C/Cc1c(O)cc(O)c(C(=O)C(C)C)c1O	3.6	27 µg/mL (≈ 67.4 µM)	3.3	7.5 µg/mL (≈ 18.7 µM)	5 µg/mL (≈ 12.5 µM)	7.5 µg/mL (≈ 18.7 µM)	25 µg/mL (≈ 62.4 µM)	> 50%				
C=CCc1c(O)cc(O)c(C(=O)C(C)C)c1O								< 50%	< 50%	< 50%		
CC(C)C(=O)c1c(O)cc(O)cc1OCc1c(F)cccc1Cl	> 10	> 50 µg/mL	> 10	5 µg/mL (≈ 14.8 µM)	8.3 µg/mL (≈ 24.5 µM)	5 µg/mL (≈ 14.8 µM)	> 50 µg/mL	> 50%				Active
CC(C)=CCC/C(C)=C/Cc1c(O)cc(O)c(C(=O)C(C)C)c1O	14.4	24.5 µg/mL (≈ 73.7 µM)	13.2	1.7 µg/mL (≈ 5.11 µM)	1.7 µg/mL (≈ 5.11 µM)	1 µg/mL (≈ 3.01 µM)	22.5 µg/mL (≈ 67.7 µM)	> 50%				
CC(C)C(=O)c1c(O)cc(O)cc1O								< 50%				
CC(C)=CCc1c(O)cc(O)c(C(=O)C(C)(C)C)c1O								< 50%				
COc1ccc(C(=O)c2c(O)cc(O)c(C(=O)C(C)C)c2O)cc1	1.9	24.8 µg/mL (≈ 75.1 µM)	0.8	13.3 µg/mL (≈ 40.3 µM)	10 µg/mL (≈ 30.3 µM)	8.3 µg/mL (≈ 25.1 µM)	10.5 µg/mL (≈ 31.8 µM)	> 50%				
CC(C)C(=O)c1c(O)cc(O)c(C(=O)c2ccccc2)c1O	4.3	42.5 µg/mL (≈ 142 µM)	2.3	10 µg/mL (≈ 33.3 µM)	10 µg/mL (≈ 33.3 µM)	8.3 µg/mL (≈ 27.6 µM)	23 µg/mL (≈ 76.6 µM)	> 50%				
CC(C)(C)C(=O)c1c(O)cc(O)cc1O								< 50%				
CC(C)C(=O)c1c(O)cc(OCC(=O)NC(C)(C)C)cc1O								< 50%				
CCOC(=O)COc1cc(O)c(C(=O)C(C)C)c(OCC(=O)OCC)c1								< 50%				
CCCC(=O)c1c(O)cc(O)c(C(=O)c2ccccc2)c1O	4	27 µg/mL (≈ 89.9 µM)	2.1	6.7 µg/mL (≈ 22.3 µM)	6.7 µg/mL (≈ 22.3 µM)	5 µg/mL (≈ 16.6 µM)	14.3 µg/mL (≈ 47.6 µM)	> 50%				
CCOC(=O)COc1cc(O)c(C(=O)C(C)C)c(O)c1								< 50%				
CCCC(=O)c1c(O)cc(O)c(C(=O)CCC)c1O	11.7	24.5 µg/mL (≈ 92 µM)	6.9	2.1 µg/mL (≈ 7.89 µM)	2.5 µg/mL (≈ 9.39 µM)	1.5 µg/mL (≈ 5.63 µM)	14.5 µg/mL (≈ 54.5 µM)	> 50%				
CCOC(=O)COc1cc(O)cc(O)c1C(=O)C(C)C								< 50%				
C#CCc1c(O)cc(O)c(C(=O)C(C)C)c1O								< 50%	< 50%	< 50%		
